# Data taken from ChEMBL document CHEMBL2074042, “beta-lactam antibiotics as substrates for OCTN2, an organic cation/carnitine transporter” (J Biol Chem, 2000).
# How the values were obtained:
# Type in all cases: functional, cell-based
# [1] = target: T1, Solute carrier family 15 member 2 (Rattus norvegicus) (UniProt Q63424); assay: TP_TRANSPORTER: inhibition of Gly-Sar uptake (Gly-Sar: 25 uM, Cefoselis: 2500uM) in PEPT2-expressing HeLa cells; set-up: scale not given: the % may be the effect or the level left
# T1 sequence (whole entry): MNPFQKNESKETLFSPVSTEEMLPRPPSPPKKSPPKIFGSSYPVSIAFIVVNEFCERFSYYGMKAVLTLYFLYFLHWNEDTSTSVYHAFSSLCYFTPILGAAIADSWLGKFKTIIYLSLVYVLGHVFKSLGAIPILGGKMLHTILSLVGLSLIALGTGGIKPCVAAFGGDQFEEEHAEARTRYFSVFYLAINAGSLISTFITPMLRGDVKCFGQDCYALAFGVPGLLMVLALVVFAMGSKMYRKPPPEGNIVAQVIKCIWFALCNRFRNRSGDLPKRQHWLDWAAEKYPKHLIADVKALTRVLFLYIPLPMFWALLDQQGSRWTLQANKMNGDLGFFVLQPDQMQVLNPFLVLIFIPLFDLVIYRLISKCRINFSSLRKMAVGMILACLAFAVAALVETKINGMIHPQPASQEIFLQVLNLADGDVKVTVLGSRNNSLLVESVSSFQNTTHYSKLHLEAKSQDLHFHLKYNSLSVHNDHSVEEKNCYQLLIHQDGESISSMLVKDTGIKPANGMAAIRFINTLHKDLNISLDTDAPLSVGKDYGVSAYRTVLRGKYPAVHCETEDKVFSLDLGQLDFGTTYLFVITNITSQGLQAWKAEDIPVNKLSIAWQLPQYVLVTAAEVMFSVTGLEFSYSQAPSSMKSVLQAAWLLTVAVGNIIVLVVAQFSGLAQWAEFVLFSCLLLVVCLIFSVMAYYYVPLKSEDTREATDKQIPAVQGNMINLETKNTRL
# Method in brief: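 HeLa cells expressing rat PEPT2 cDNA. [14C]glycylsarcosine (25 μM) uptake for 5 min under an inward H+ gradient in Mes/Tris buffer, pH 6.0, with test compound at 2.5 mM. Vector-cell uptake subtracted. Results as percent of control, three independent measurements, mean ± S.E.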
# [2] = target: T2, OCTN2 (organic cation/carnitine transporter 2) (Rattus norvegicus, UniProt O70594); assay: TP_TRANSPORTER: inhibition of Carnitine uptake (Carnitine: 0.02 uM, Cefoselis: 2500 uM) in OCTN2-expressing HeLa cells; set-up: scale not given: the % may be the effect or the level left; settings: human, probe carnitine (0.02 uM), read-out: Activity
# T2 sequence (O70594 whole entry): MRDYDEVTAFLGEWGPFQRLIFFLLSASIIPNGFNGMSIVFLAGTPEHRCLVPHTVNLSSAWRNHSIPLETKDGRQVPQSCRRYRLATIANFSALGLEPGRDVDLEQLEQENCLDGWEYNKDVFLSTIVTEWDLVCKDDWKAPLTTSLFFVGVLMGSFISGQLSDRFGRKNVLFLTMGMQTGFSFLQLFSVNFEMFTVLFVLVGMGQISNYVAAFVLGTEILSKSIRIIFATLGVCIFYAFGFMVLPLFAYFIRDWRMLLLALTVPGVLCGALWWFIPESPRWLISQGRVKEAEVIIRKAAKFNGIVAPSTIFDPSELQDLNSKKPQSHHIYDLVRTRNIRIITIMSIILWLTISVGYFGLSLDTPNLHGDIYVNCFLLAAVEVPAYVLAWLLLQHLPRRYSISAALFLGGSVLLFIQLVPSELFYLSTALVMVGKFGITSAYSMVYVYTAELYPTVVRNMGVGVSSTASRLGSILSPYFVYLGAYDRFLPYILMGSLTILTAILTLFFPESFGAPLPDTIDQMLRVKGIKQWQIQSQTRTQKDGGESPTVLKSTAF
# Method in brief: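 HeLa cells expressed human or rat OCTN2 cDNA by vaccinia virus/T7 system. [3H]carnitine (20 nM) uptake for 30 min at room temperature in Na+-containing Hepes/Tris buffer, pH 7.5, with β-lactam at 2.5 mM. Lysate radioactivity counted. Endogenous activity from vector-only cells subtracted. Four measurements from two transfections.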
# [3] = target: T3, Organic cation/carnitine transporter 2 (Homo sapiens, UniProt O76082); assay: TP_TRANSPORTER: inhibition of Carnitine uptake (Carnitine: 0.02 uM) in OCTN2-expressing HeLa cells
# T3 sequence (O76082 whole entry): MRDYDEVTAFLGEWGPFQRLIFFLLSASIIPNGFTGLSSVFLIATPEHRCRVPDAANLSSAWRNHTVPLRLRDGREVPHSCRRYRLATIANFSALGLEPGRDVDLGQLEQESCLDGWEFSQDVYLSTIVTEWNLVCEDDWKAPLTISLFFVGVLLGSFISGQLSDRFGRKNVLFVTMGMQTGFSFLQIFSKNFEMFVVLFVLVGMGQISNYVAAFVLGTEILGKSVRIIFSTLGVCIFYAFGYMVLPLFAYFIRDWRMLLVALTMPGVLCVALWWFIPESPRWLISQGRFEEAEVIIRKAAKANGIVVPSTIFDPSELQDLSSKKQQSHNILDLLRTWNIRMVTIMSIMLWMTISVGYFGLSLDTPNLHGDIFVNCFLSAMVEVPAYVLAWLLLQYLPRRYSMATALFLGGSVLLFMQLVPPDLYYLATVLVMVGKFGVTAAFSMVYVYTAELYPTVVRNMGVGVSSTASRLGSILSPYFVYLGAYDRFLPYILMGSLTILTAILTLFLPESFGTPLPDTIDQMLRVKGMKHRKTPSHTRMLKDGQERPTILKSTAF
# [4] = target: T4, Solute carrier family 15 member 1 (Homo sapiens) (UniProt P46059); assay: TP_TRANSPORTER: inhibition of Gly-Sar uptake (Gly-Sar: 50 uM, Cefoselis: 2500uM) in PEPT1-expressing HeLa cells; set-up: scale not given: the % may be the effect or the level left
# T4 sequence (whole entry): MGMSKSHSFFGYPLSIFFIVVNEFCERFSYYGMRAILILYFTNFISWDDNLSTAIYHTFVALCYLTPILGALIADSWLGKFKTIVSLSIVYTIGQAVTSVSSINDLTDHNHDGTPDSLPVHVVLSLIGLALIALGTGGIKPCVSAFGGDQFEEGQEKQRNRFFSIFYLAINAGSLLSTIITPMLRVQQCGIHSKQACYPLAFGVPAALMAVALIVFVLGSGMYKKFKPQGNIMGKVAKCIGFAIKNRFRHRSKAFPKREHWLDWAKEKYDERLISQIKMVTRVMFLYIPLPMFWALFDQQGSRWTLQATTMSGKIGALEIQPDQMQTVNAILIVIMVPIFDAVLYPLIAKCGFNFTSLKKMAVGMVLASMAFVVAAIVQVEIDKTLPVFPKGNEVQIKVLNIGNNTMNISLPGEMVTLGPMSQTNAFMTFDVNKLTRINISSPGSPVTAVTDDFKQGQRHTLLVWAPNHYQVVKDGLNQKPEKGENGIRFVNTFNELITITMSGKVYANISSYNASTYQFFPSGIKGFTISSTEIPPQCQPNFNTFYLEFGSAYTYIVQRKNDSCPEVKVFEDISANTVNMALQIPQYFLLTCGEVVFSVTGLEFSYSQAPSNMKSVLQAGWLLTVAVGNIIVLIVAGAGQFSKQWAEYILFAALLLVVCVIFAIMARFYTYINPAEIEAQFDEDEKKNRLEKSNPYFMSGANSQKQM
# Method in brief: (§1)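 HeLa cells expressing human PEPT1 cDNA. [14C]glycylsarcosine (50 μM) uptake for 5 min in Mes/Tris buffer, pH 6.0, giving an H+ gradient, with test compound at 2.5 mM. Vector-transfected uptake subtracted. Percent of control, n=3, mean ± S.E.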
# [5] = target: T5, Organic cation/carnitine transporter 2 (Rattus norvegicus, UniProt O70594); assay: (§2) TP_TRANSPORTER: inhibition of Carnitine uptake (Carnitine: 0.02 uM, Ceftazidime: 2500 uM) in OCTN2-expressing HeLa cells; settings: human
# T5 sequence (O70594 whole entry): T2 sequence (O70594 whole entry)
# [6] = target: T3, Organic cation/carnitine transporter 2; assay: as §2
# [7] = target: T1, Solute carrier family 15 member 2 (Rattus norvegicus); assay: TP_TRANSPORTER: inhibition of Gly-Sar uptake (Gly-Sar: 25 uM, Ceftazidime: 2500uM) in PEPT2-expressing HeLa cells
# Method in brief: (§3)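 HeLa cells were transfected with human PEPT1 or rat PEPT2 cDNA. [14C]glycylsarcosine uptake (50 μM for PEPT1, 25 μM for PEPT2) ran 5 min at room temperature, inward H+ gradient, 25 mM Mes/Tris pH 6.0 buffer, antibiotic 2.5 mM. Vector-cell uptake was subtracted and lysates were scintillation-counted. Mean ± S.E., three measurements.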
# [8] = target: T4, Solute carrier family 15 member 1 (Homo sapiens); assay: TP_TRANSPORTER: inhibition of Gly-Sar uptake (Gly-Sar: 50 uM, Ceftazidime: 2500uM) in PEPT1-expressing HeLa cells; method in brief: as §3
# [9] = target: T3, Organic cation/carnitine transporter 2; assay: TP_TRANSPORTER: inhibition of Carnitine uptake (Carnitine: 0.02 uM, Cephalexin: 2500 uM) in OCTN2-expressing HeLa cells
# [10] = target: T3, Organic cation/carnitine transporter 2; assay: TP_TRANSPORTER: uptake in OCTN2-expressing HeLa cells
# Method in brief: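 hOCTN2 or vector-transfected HeLa cells incubated with 1 mM cephaloridine for 1 h at 37 °C in NaCl or N-methyl-D-glucamine chloride (Na+-free) medium. Cells lysed in water and lysate centrifuged. Supernatant cephaloridine quantified by C18 HPLC with UV at 254 nm against a standard curve, expressed per 10^6 cells.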
# [11] = target: T4, Solute carrier family 15 member 1 (Homo sapiens); assay: TP_TRANSPORTER: inhibition of Gly-Sar uptake (Gly-Sar: 50 uM, CER: 2500uM) in PEPT1-expressing HeLa cells; method in brief: as §1
# [12] = target: T3, Organic cation/carnitine transporter 2; assay: TP_TRANSPORTER: inhibition of Carnitine uptake (Carnitine: 0.02 uM, Cephradine: 2500 uM) in OCTN2-expressing HeLa cells
# [13] = target: T3, Organic cation/carnitine transporter 2; assay: TP_TRANSPORTER: inhibition of Carnitine uptake (Carnitine: 0.02 uM, Cyclacillin: 2500 uM) in OCTN2-expressing HeLa cells
compound,measurement,setting,value
CO/N=C(\C(=O)N[C@@H]1C(=O)N2C(C(=O)[O-])=C(C[n+]3ccc(N)n3CCO)CS[C@H]12)c1csc(N)n1 [CEFOSELIS],Activity,[1],83%
same,activity at 2500 µM,[2],71%
same,IC50,[3],6.4 mM
same,Activity,[4],76%
CC(C)(O/N=C(\C(=O)N[C@@H]1C(=O)N2C(C(=O)[O-])=C(C[n+]3ccccc3)CS[C@H]12)c1csc(N)n1)C(=O)O [CEFTAZIDIME],Activity,[5],is not an inhibitor [-]
same,Activity,[6],is not an inhibitor [-]
same,Activity,[7],is not an inhibitor [-]
same,Activity,[8],is not an inhibitor [-]
CC1=C(C(=O)O)N2C(=O)[C@@H](NC(=O)[C@H](N)c3ccccc3)[C@H]2SC1 [CEPHALEXIN ANHYDROUS],Activity,[9],is not an inhibitor [-]
O=C(Cc1cccs1)N[C@@H]1C(=O)N2C(C(=O)[O-])=C(C[n+]3ccccc3)CS[C@H]12 [CEPHALORIDINE],Activity,[10],substrate [+]
same,Activity,[11],is not an inhibitor [-]
CC1=C(C(=O)O)N2C(=O)[C@@H](NC(=O)[C@H](N)C3=CCC=CC3)[C@H]2SC1 [CEPHRADINE],Activity,[12],is not an inhibitor [-]
CC1(C)S[C@@H]2[C@H](NC(=O)C3(N)CCCCC3)C(=O)N2[C@H]1C(=O)O [CYCLACILLIN],Activity,[13],is not an inhibitor [-]
